The test system of the assay is Murine stromal cell line. In words: In vitro ability to induce a hematopoietic synergistic factor from a murine stromal cell line at 0.10 ug/mL; Not Detected. It counts as functional, cell-based. The conditions noted are these: Mus musculus. The method in brief:
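Murine stromal cell line C6.4 exposed to test compounds at 0.10, 1.0 and 10.0 µg/mL. Stromal supernatants then assayed for induced hematopoietic synergistic factor (HSF) activity in a murine bone marrow CFU-GM colony assay. Reference peptide included in every assay at 1.0 µg/mL as positive control.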

For the molecule `O=C(CCNC(=O)[C@H](CO)NC(=O)c1ccc[nH]1)Nc1ccc(NC(=O)CCNC(=O)[C@H](CO)NC(=O)c2ccc[nH]2)cc1`, the HSF release entry is “Not detected”.
